Measurements as given in paper PMC4351130 (Nature structural & molecular biology, 2015).

How the values were obtained:
[1] = system: δ-OR; details: cited from earlier work
[2] = system: human δ-OR; assay: δ-OR β-arrestin recruitment Tango assay; format: cell-based; details: normalized to DADLE, N = 3 in quadruplicate, Supplementary Fig. 5
In short: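 Modified Tango β-arrestin recruitment format at human δ-OR. Values are mean ± SEM from three independent experiments, each run in quadruplicate.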

[3] = system: μ-OR; details: cited from earlier work
[4] = co-administration with morphine; cited from earlier work
[5] = molecular target: double δ-OR mutant Leu300^7.35Trp - Trp284^6.58Lys (human) (UniProt P41143)

H-Dmt(1)-Tic(2)-Phe(3)-Phe(4)-NH2 [DIPP-NH2]
Functional activity in mouse vas deferens assay [1]: δ-OR antagonist
Agonist activity at δ-OR, β-arrestin pathway [2]: weak partial agonist activity
Functional activity in guinea pig ileum assay [3]: μ-OR agonist

Oc1ccc2c3c1O[C@H]1c4[nH]c5ccccc5c4C[C@@]4(O)[C@@H](C2)N(CC2CC2)CC[C@]314 [naltrindole]
Effect on development of morphine-induced tolerance and dependence [4]: prevent the development of morphine-induced tolerance and dependence

DIPP-NH2, H-Dmt(1)-Tic(2)-Phe(3)-Phe(4)-NH2 (peptide)
fold decrease in affinity against the unmutated receptor [5]: > 100 fold
